# Screens: PubChem BioAssay, several laboratories
# VIM-2 inhibitor: inhibitors of Pseudomonas aeruginosa VIM-2 metallo-beta-lactamase | purified VIM-2, nitrocefin hydrolysis, epi-absorbance fluorescence | inhibition, % at 5.6 µM | 290,000 compounds, 0.89% hits | AID 1527;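 active means inhibition above the mean of all tested compounds plus 3 SD, cutoff set per screening run, cut at about 7.5% in these data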;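 further: red hydrolysis product quenches plate fluorescence so inhibitors raise well fluorescence; 0% = enzyme with DMSO and 100% = DMSO without enzyme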
# GLD-1 TGE inh: GLD-1-TGE RNA interaction inhibition (C. elegans). Q17339. purified GLD-1 + fluorescein TGE RNA, fluorescence polarization. inhibition, % at 5.96 µM. 320,000 compounds, 0.44% hits;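 active means percent inhibition above a per-plate cutoff, the plate mean of test compounds plus 3 SD, cut at about 30% in these data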;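 further: 0% = DMSO wells with GLD-1 and probe and 100% = wells lacking GLD-1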
# Target sequence (Q17339 whole entry, looked up): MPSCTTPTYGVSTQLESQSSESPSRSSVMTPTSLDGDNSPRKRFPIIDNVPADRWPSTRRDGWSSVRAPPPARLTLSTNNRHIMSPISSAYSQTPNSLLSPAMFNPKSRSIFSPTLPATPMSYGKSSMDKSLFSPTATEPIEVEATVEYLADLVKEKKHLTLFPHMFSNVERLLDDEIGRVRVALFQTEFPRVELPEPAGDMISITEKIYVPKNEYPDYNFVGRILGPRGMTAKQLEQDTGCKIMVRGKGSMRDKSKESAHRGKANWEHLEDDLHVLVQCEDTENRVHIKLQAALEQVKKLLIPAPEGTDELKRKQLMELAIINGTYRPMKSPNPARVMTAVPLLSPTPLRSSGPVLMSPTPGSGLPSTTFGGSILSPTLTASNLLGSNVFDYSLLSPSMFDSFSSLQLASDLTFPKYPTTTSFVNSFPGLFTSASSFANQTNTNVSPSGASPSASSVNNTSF
# BCLXL inh: blocks human Bcl-xL binding to Bim BH3 peptide; Q07817; GST-Bcl-xL / FITC-Bim BH3 peptide fluorescence polarization; inhibition, % at 10.9 µM; 320,000 compounds, 0.7% hits; AID 2129;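 active means inhibition above the mean of all tested compounds plus 3 SD, cutoff set per campaign, cut at about 30% in these data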;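 further: 0% = DMSO wells and 100% = unlabeled Bim-BH3 peptide competitor; inhibitors lower millipolarization by displacing the labeled peptide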
# MEX-5 binding: C. elegans MEX-5 TCR-2 RNA binding activity; Q9XUB2; MEX-5/FITC-TCR2 RNA binding, fluorescence polarization; active compounds read low; activity score (negative = inhibition of binding), % at 10 µM; 300,000 compounds, 0.38% hits; AID 1832;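 active means inhibition past about -25% in most replicates, and total fluorescence under double the plate's negative control median, limit read from the data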;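 further: 0% = DMSO and -100% = 5 µM competing unlabeled TCR2 RNA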
# EBV gp42 block: EBV gp42 inhibition; Fluorescence polarization binding assay, mP read-out; 220,000 compounds, 0.42% hits; inhibition, % (tested at 21.74 µM); in the data active means inhibition above about 50%
# IMP-1 inhibitor: inhibitors of Pseudomonas aeruginosa IMP-1 metallo-beta-lactamase | purified IMP-1, nitrocefin hydrolysis, epi-absorbance fluorescence | inhibition, % at 5.6 µM | 290,000 compounds, 0.45% hits | AID 1556;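 active means inhibition above the mean plus 3 SD of all compounds in the same screening run, cut at about 4.5% in these data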;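 further: 0% = IMP-1 with DMSO and 100% = DMSO wells lacking enzyme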
#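 System: purified recombinant IMP-1 beta-lactamase. Medium: Zinc- and detergent-supplemented HEPES buffer, pH 7.1. Compound: one 5.6 µM dose […]. Schedule: 15 min preincubation plus 25 min reaction at 25 °C. Technique: Epi-absorbance fluorescence, 480 nm excitation, 530 nm emission.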
# Active calls of the source: *; ? = inconclusive; nt = no result shown; + = active, no number. Most compounds without a hit are left out; they make up all but 2.2% or so of the library.
SMILES,VIM-2 inhibitor,GLD-1 TGE inh,BCLXL inh,MEX-5 binding,EBV gp42 block,IMP-1 inhibitor
O=C(NC1CCCCC1)c1cccc2c1C(=O)c1ccc(N3CCC(Cc4ccccc4)CC3)cc1S2(=O)=O,nt,62.1*,nt,nt,nt,nt
CCN(CC(=O)Nc1c(F)cccc1F)C(=O)/C=C/c1ccc2ccccc2n1,nt,0.5,31.8*,-1.5,nt,nt
Cc1cc2nc3c(=O)n(CCc4ccccc4)c(=O)[nH]c3nc2cc1N,5.1,189.4*,+,?,157.6*,3.0
O=S(=O)(NCCc1cccs1)c1ccc(Br)cc1,0.7,0.6,1.7,0.9,nt,5.5*
NC(=O)c1ccccc1Nc1nc2nc3ccccc3c(=O)n2cc1Br,4.8,27.6,31.1*,-0.5,-19.4,1.0
O=C(O)c1cc([N+](=O)[O-])ccc1NCc1ccccc1Cl,11.3*,5.2,10.2,0.1,-11.6,-2.6
CC1(OC(=O)c2cccs2)C(=O)C=C2C=C(c3ccc(C#N)cc3)OC=C2C1=O (stereo not drawn),nt,6.3,4.2,-20.3,nt,nt
O=C(NC(=S)Nc1nc(-c2ccc([N+](=O)[O-])cc2)cs1)c1ccco1,-4.9,-9.6,5.9,-1.9,nt,62.5*
O=C(CN1C(=O)C2C3C=CC(C3)C2C1=O)NCCN1CCCc2ccccc21 (stereo not drawn),-3.2,12.8,24.2,-5.2,-11.1,-4.0
O=C(CN(C(=O)CNC(=O)c1cccs1)c1cccc(F)c1)NC1CCCC1,-0.4,-6.2,-0.4,-0.8,nt,-1.2
Cc1ccc(-c2c(C(=O)Nc3ccccc3C)c(C)[nH]c(=S)c2C#N)o1,-3.8,20.2,28.4,-2.0,-3.5,5.7*
O=C(CNS(=O)(=O)c1cccc(Br)c1)NCC1CCCCC1,-5.0,12.0,4.8,0.5,nt,-3.7
O=C(NN1C(=O)/C(=C/c2ccc(O)cc2)SC1=S)c1cccc(O)c1,1.7,-108.1,-46.6,?,nt,0.1
OCCNc1nc(Nc2ccccc2)nc(Nc2ccccc2)n1,-3.3,7.1,1.7,1.0,1.2,-3.4
CSc1nnc(N2C(=O)C(O)=C(C(=O)c3ccco3)C2c2ccccc2)s1 (stereo not drawn),-0.5,54.3*,54.0*,-39.8*,nt,-0.3
C=CCn1c(O)c(N=NC(=O)CNC(=O)/C=C/c2ccco2)c2ccccc21,0.2,-0.4,9.5,-1.3,62.2*,-3.9
CCOc1ncccc1C(=O)Nc1cc(S(=O)(=O)N2CCOCC2)ccc1OCC(F)(F)F,nt,1.9,nt,nt,nt,nt
O=C(CN1C(=O)c2ccccc2C1=O)Nc1cccnc1,-1.5,2.2,9.6,1.2,0.6,0.4
CN(C)C1(CN=Cc2cc(Cl)cc([N+](=O)[O-])c2O)CCCCC1,-3.9,5.2,8.2,1.1,nt,5.7*
COc1ccc(NC(=O)CN2CCN(Cc3ccc4c(c3)OCO4)CC2)cc1OC,-1.9,-6.3,7.3,-3.7,5.4,-3.1
OCCN(CCO)c1nc(N2CCCCC2)c2nc(N(CCO)CCO)nc(N3CCCCC3)c2n1,7.1,154.9*,nt,nt,134.9*,12.1*
C[C@H](C(=O)O)c1cccc(C(=O)c2ccccc2)c1,nt,-4.1,-3.2,0.2,nt,nt
O=C(c1cc(F)c(F)cc1Cl)N1CCN(CCc2ccccc2)CC1,-0.7,-3.8,4.7,2.8,nt,-2.4
Cc1cc(NC(=O)c2ccco2)sc1C,nt,3.2,-0.1,nt,nt,nt
COc1cc(/C=C2/SC(=S)N(Cc3ccccc3)C2=O)cc(Cl)c1O,-1.0,-14.4,11.1,4.6,nt,-0.1
SMILES,VIM-2 inhibitor,GLD-1 TGE inh,BCLXL inh,MEX-5 binding,EBV gp42 block,IMP-1 inhibitor
CCc1ccc(N=C2NC(=O)/C(=C/c3cc(Br)c(OCC(=O)O)c(OC)c3)S2)cc1,-2.0,2.5,18.8,-11.0,nt,-4.0
CCCCn1c(N)c(N(CCOC)C(=O)C2CCN(C(=O)c3ccc(F)cc3)CC2)c(=O)[nH]c1=O,nt,-6.2,2.4,0.3,nt,nt
O=C(Nc1nc(=O)c2ccccc2s1)c1ccccc1,11.0*,-3.2,4.1,-2.2,-5.8,-2.4
COc1cc(/C=N/c2oc(-c3ccccc3)cc2C#N)ccc1O,0.5,0.5,-0.2,?,57.3*,0.4
Cc1ccc(CCNC(=O)CCCn2nc(C)c3c(C)n(-c4ccc(C)cc4)nc3c2=O)cc1,-0.1,-0.3,7.4,1.5,nt,-1.4
CC1CN(C(=O)CSc2nc(N)cc(N)n2)CC(C)O1 (stereo not drawn),nt,0.0,-5.9,nt,nt,nt
